Experimental data of several laboratories.
Lines come from different studies, so protocols differ.

| SMILES | cell line | assay | conditions | measurement | value |
| --- | --- | --- | --- | --- | --- |
| COc1ccc2[nH]cc(CCNc3nccc(Nc4cccc5c4ccn5C)n3)c2c1 | U-937 | cell growth or viability, fluorescence | 72 h | IC50 | 0.008 µM |
| COC(=O)[C@H]1O[C@@H](O[C@H]2CC[C@]3(C)[C@H]4CC=C5[C@@H]6CC(C)(C)CC[C@]6(C(=O)O[C@@H]6O[C@H](CO)[C@@H](O)[C@H](O)[C@H]6O)CC[C@@]5(C)[C@]4(C)CC[C@H]3C2(C)C)[C@H](O)[C@@H](O)[C@@H]1O[C@@H]1O[C@@H](CO)[C@H](O)[C@H]1O | human Neutrophil | elastase release, inhibitor | – | IC50 | > 30 µM |
| Cc1c2ccncc2c(C)c2c1[nH]c1ccccc12 | KB | cell growth or viability, MTT | 72 h | IC50 | 0.22 µg/mL |
| O=C(O)c1cnn(-c2ccccc2)c1OCCCc1c[nH]c2ccccc12 | HFF | cell growth or viability | 200 µM, 96 h | inhibition | < 50% |
| Cl.O[C@]12C=C(c3nccc4c3[nH]c3ccccc34)[C@@H]3CCN(CCCC/C=C\CC1)C[C@@]31C[C@@H]3/C=C\CCCCN3[C@H]12 | KB | cell growth or viability, neutral red | 48 h | IC50 | 0.38 µg/mL |
| N.N.[Cl][Pt][Cl] | Hs 683 | cell growth or viability, MTT | – | IC50 | 1.12 µM |
| COc1cc2[nH]c(C)c(-c3ccc(N(C)C)cc3)c(=O)c2cc1Cl | J774 | cell growth or viability | – | EC50 | > 29.2 µM |
| CC1=CC(=O)c2c(O)cccc2C1=O | NCI-H226 | cell growth or viability, SRB | – | IC50 | 3.03 µM |
| CCCCOC(=O)[C@H]1O[C@@H](O[C@H]2CC[C@]3(C)[C@H]4CC=C5[C@@H]6CC(C)(C)CC[C@]6(C(=O)O[C@@H]6O[C@H](CO)[C@@H](O)[C@H](O)[C@H]6O)CC[C@@]5(C)[C@]4(C)CC[C@H]3C2(C)C)[C@H](O[C@@H]2OC[C@@H](O)[C@H](O)[C@H]2O)[C@@H](O)[C@@H]1O | human Neutrophil | elastase release, inhibitor | – | IC50 | > 30 µM |
| COc1cccc2c1C(=O)c1c(O)c3c(c(O)c1C2=O)C[C@@](O)(C(=O)CO)C[C@@H]3O[C@H]1C[C@H](N)[C@H](O)[C@H](C)O1 | KB | cell growth or viability | 48 h | IC50 | 1.4 µg/mL |
